Data published in ChEMBL document CHEMBL1125107, “Cephalosporin 3'-quinolone esters with a dual mode of action” (J Med Chem, 1990).
In brackets after ≈: the same amount, converted by molar mass.

Legend:
Escherichia coli [1] = experiment: In vitro antibacterial activity was determined against Escherichia coli TEM-1 (TEM-1 (class IIIa) beta-lactamase producer); assay type: functional
How it was run: (§1)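 MIC by serial 2-fold dilution in Mueller-Hinton broth; results given as minimum inhibitory concentrations (nmol/mL).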

[2] = Evaluated for its stability in human plasma pH 6.5 at 37 degrees Celsius as determined by HPLC analysis; assay type: ADME
Pseudomonas aeruginosa [3] = experiment: In vitro antibacterial activity was determined against Pseudomonas aeruginosa 18S/H ( Class Id beta-lactamase overproducer); assay type: functional
How it was run: (§2)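 Broth MIC determination: serial 2-fold dilutions in Mueller-Hinton broth by standard methodology; the lowest concentration inhibiting growth is reported as the MIC, in nmol/mL.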

[4] = Toxicity was determined; assay type: organism-based; conditions: mouse, in vivo
How it was run: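 Acute toxicity in mice after intravenous dosing, expressed as LD50 (mg/kg iv).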

[5] = Half life period in rat after (i.v.) administration of a dose of 20 mg/kg; assay type: ADME, organism-based; set-up: dose 20 mg/kg, route intravenous; conditions: in vivo, iv
How it was run: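 Rats given 20 mg/kg iv; plasma half-life determined.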

Proteus vulgaris [6] = experiment: In vitro antibacterial activity was determined against Proteus vulgaris 1028 BC (Class Ic beta-lactamase overproducer); assay type: functional; how it was run: as §1
Pseudomonas aeruginosa [7] = experiment: In vitro antibacterial activity was determined against Pseudomonas aeruginosa ATCC 27853; assay type: functional; how it was run: as §2
Escherichia coli [8] = experiment: In vitro antibacterial activity was determined against Escherichia coli UB 1005; assay type: functional; how it was run: as §1
Proteus mirabilis [9] = experiment: In vitro antibacterial activity was determined against Proteus mirabilis 90; assay type: functional; how it was run: as §1
Enterobacter cloacae [10] = experiment: In vitro antibacterial activity was determined against Enterobacter cloacae P99 (Class Ia beta-lactamase overproducer); assay type: functional; how it was run: as §1
Staphylococcus aureus [11] = experiment: In vitro antibacterial activity was determined against Staphylococcus aureus 1059B ( inducible, high level beta-lactamase producer); assay type: functional; how it was run: as §2
[12] = Evaluated for its stability in Mueller-Hinton broth at 37 degrees Celsius as determined by HPLC analysis; conditions: pH 6.5
Staphylococcus aureus [13] = experiment: In vitro antibacterial activity was determined against Staphylococcus aureus 95 (Methicillin-resistant, high-level beta-lactamase producer); assay type: functional
How it was run: (§3)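 Serial 2-fold broth dilution in Mueller-Hinton broth, run by standard methodology; read-out is the minimum inhibitory concentration (MIC).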

Enterococcus faecalis = experiment: In vitro antibacterial activity was determined against Enterococcus faecalis ATCC 29212; assay type: functional; how it was run: as §1
Citrobacter freundii = experiment: In vitro antibacterial activity was determined against Citrobacter freundii BS-16; assay type: functional; how it was run: as §1
Staphylococcus aureus [14] = experiment: In vitro antibacterial activity was determined against Staphylococcus aureus ATCC 29213 ( inducible, low level beta-lactamase producer); assay type: functional; how it was run: as §2
Serratia marcescens = experiment: In vitro antibacterial activity was determined against Serratia marcescens 1071; assay type: functional; how it was run: as §2
Staphylococcus aureus [15] = experiment: In vitro antibacterial activity was determined against Staphylococcus aureus 1059B (inducible, high level beta-lactamase producer); assay type: functional; how it was run: as §3
Proteus vulgaris [16] = experiment: In vitro antibacterial activity was determined against Proteus vulgaris 1028BC (Class Ic beta-lactamase overproducer; assay type: functional; how it was run: as §1
Staphylococcus aureus [17] = experiment: In vitro antibacterial activity was determined against Staphylococcus aureus ATCC 29213 (inducible, low level beta-lactamase producer); assay type: functional; how it was run: as §3
Streptococcus pyogenes [18] = experiment: In vitro antibacterial activity was determined against Streptococcus pyogenes 4; assay type: functional; how it was run: as §2
Streptococcus pneumoniae [19] = experiment: (§4) In vitro antibacterial activity was determined against Streptococcus pneumoniae 6301; assay type: functional; how it was run: as §2
Pseudomonas aeruginosa [20] = experiment: In vitro antibacterial activity was determined against Pseudomonas aeruginosa 18S/H (Class Id beta-lactamase overproducer); assay type: functional; how it was run: as §2
Escherichia coli [21] = experiment: Evaluated for the minimum inhibitory concentration against Escherichia coli UB 1005; assay type: functional; how it was run: as §1
Streptococcus pneumoniae [22] = experiment: Minimum inhibitory concentration against Streptococcus pneumoniae 6301; assay type: functional; how it was run: as §2
Pseudomonas aeruginosa [23] = experiment: Evaluated for the minimum inhibitory concentration against Pseudomonas aeruginosa 18S/H ( Class Id beta-lactamase overproducer); assay type: functional; how it was run: as §1
Proteus vulgaris [24] = experiment: Evaluated for the minimum inhibitory concentration against Proteus vulgaris 1028 BC ( Class Ic beta-lactamase overproducer); assay type: functional; how it was run: as §1
Streptococcus pyogenes [25] = experiment: Minimum inhibitory concentration against Streptococcus pyogenes 4; assay type: functional; how it was run: as §2
Staphylococcus aureus [26] = experiment: Minimum inhibitory concentration against Staphylococcus aureus 95 (Methicillin-resistant, high-level beta-lactamase producer); assay type: functional; how it was run: as §3
Pseudomonas aeruginosa [27] = experiment: Minimum inhibitory concentration against Pseudomonas aeruginosa ATCC 27853; assay type: functional; how it was run: as §2
Enterobacter cloacae [28] = experiment: Evaluated for the minimum inhibitory concentration against Enterobacter cloacae P99 ( Class Ia beta-lactamase overproducer); assay type: functional; how it was run: as §1
Staphylococcus aureus [29] = experiment: Evaluated for the minimum inhibitory concentration against Staphylococcus aureus 1059B ( inducible, high level beta-lactamase producer); assay type: functional; how it was run: as §3
Staphylococcus aureus [30] = experiment: Evaluated for the minimum inhibitory concentration against Staphylococcus aureus ATCC 29213 ( inducible, low level beta-lactamase producer); assay type: functional; how it was run: as §3
Proteus vulgaris [31] = experiment: Evaluated for the minimum inhibitory concentration against Proteus vulgaris 1028 BC ( Class Ic beta-lactamase overproducer; assay type: functional; how it was run: as §1
Escherichia coli [32] = experiment: In vivo effective dose against mice infected with Escherichia coli 257; assay type: functional
How it was run: (§5)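 Mouse protection test against systemic infection, run by literature procedures; the compound was given subcutaneously, and the effective dose (ED50, mg/kg) was determined.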

Streptococcus pyogenes [33] = experiment: In vivo effective dose against mice infected with streptococcus pyogenes 4; assay type: functional; how it was run: as §5
Escherichia coli [34] = experiment: In vitro antibacterial activity was determined against Escherichia coli DC-O; assay type: functional; how it was run: as §1
Micrococcus luteus = experiment: In vitro antibacterial activity was determined against Micrococcus luteus PCI; assay type: functional; how it was run: as §1
Streptococcus pneumoniae [35] = experiment: as §4; assay type: functional; how it was run: as §2; remark: listed apart in the source
Pseudomonas aeruginosa [36] = experiment: Evaluated for the minimum inhibitory concentration against Pseudomonas aeruginosa 18S/H (Class Id beta-lactamase overproducer); assay type: functional; how it was run: as §1
Proteus mirabilis [37] = experiment: Evaluated for the minimum inhibitory concentration against Proteus mirabilis 90
Proteus vulgaris [38] = experiment: Minimum inhibitory concentration against Proteus vulgaris 1028 BC (Class Ic beta-lactamase overproducer); assay type: functional; how it was run: as §2

Row | Structure (SMILES) | MIC (Escherichia coli [1]) | MIC (Proteus vulgaris [6]) | MIC (Pseudomonas aeruginosa [7]) | MIC (Proteus mirabilis [9]) | MIC (Enterobacter cloacae [10]) | MIC (Staphylococcus aureus [11]) | MIC (Staphylococcus aureus [13]) | MIC (Enterococcus faecalis) | MIC (Citrobacter freundii) | MIC (Serratia marcescens) | MIC (Staphylococcus aureus [17]) | MIC (Streptococcus pyogenes [18]) | MIC (Streptococcus pneumoniae [19]) | MIC (Pseudomonas aeruginosa [20]) | MIC (Escherichia coli [21]) | MIC (Streptococcus pneumoniae [22]) | MIC (Pseudomonas aeruginosa [23]) | MIC (Streptococcus pyogenes [25]) | MIC (Staphylococcus aureus [26]) | MIC (Pseudomonas aeruginosa [27]) | further results
1 | CCn1cc(C(=O)OCC2=C(C(=O)O)N3C(=O)[C@@H](NC(=O)COc4ccccc4)C3SC2)c(=O)c2cc3c(cc21)OCO3 (stereo partly drawn) | 1 µg/mL (≈ 1.65 µM) | 0.25 µg/mL (≈ 0.411 µM) | > 256 µg/mL | 4 µg/mL (≈ 6.58 µM) | 0.5 µg/mL (≈ 0.823 µM) | 0.5 µg/mL (≈ 0.823 µM) | 4 µg/mL (≈ 6.58 µM) | 64 µg/mL (≈ 105 µM) | 2 µg/mL (≈ 3.29 µM) | 1 µg/mL (≈ 1.65 µM) |  |  |  |  |  |  |  |  |  |  | half-life [2]: 6 h; MIC (Pseudomonas aeruginosa [3]): 16 µg/mL (≈ 26.3 µM); LD50 [4]: > 500 mg/kg; half-life [5]: 0.217 h; MIC (Escherichia coli [8]): 32 µg/mL (≈ 52.7 µM); half-life [12]: 11.2 h; MIC (Staphylococcus aureus [14]): 0.25 µg/mL (≈ 0.411 µM)
2 | CCn1cc(C(=O)O)c(=O)c2cc(F)c(N3CCSCC3)cc21 | 0.5 µg/mL (≈ 1.49 µM) |  |  | 16 µg/mL (≈ 47.6 µM) | 0.125 µg/mL (≈ 0.372 µM) |  | 0.063 µg/mL (≈ 0.187 µM) | 1 µg/mL (≈ 2.97 µM) | 16 µg/mL (≈ 47.6 µM) | 0.25 µg/mL (≈ 0.743 µM) | 0.063 µg/mL (≈ 0.187 µM) | 8 µg/mL (≈ 23.8 µM) | 16 µg/mL (≈ 47.6 µM) | 1 µg/mL (≈ 2.97 µM) |  |  |  |  |  |  | MIC (Staphylococcus aureus [15]): 0.125 µg/mL (≈ 0.372 µM); MIC (Proteus vulgaris [16]): 0.5 µg/mL (≈ 1.49 µM)
3 | CCn1cc(C(=O)OCC2=C(C(=O)O)N3C(=O)[C@@H](NC(=O)/C(=N/OC)c4csc(N)n4)C3SC2)c(=O)c2cc(F)c(N3CCCC3)cc21 (stereo partly drawn) |  |  |  |  |  |  |  |  |  |  |  |  |  |  | 0.5 µg/mL (≈ 0.715 µM) | < 0.008 µg/mL | 32 µg/mL (≈ 45.7 µM) | 1 µg/mL (≈ 1.43 µM) | 0.5 µg/mL (≈ 0.715 µM) | > 128 µg/mL | MIC (Proteus vulgaris [24]): 4 µg/mL (≈ 5.72 µM)
4 | CCn1cc(C(=O)O)c(=O)c2cc(F)c(N3CCN(C=O)CC3)cc21 [4-N-FORMYL-1-PIPERAZINYL-NORFLOXACIN] |  |  |  |  |  |  |  |  |  |  |  |  |  |  |  | 8 µg/mL (≈ 23 µM) | 2 µg/mL (≈ 5.76 µM) | 8 µg/mL (≈ 23 µM) | 1 µg/mL (≈ 2.88 µM) | 16 µg/mL (≈ 46.1 µM) | MIC (Enterobacter cloacae [28]): 0.5 µg/mL (≈ 1.44 µM); MIC (Staphylococcus aureus [29]): 1 µg/mL (≈ 2.88 µM); MIC (Staphylococcus aureus [30]): 1 µg/mL (≈ 2.88 µM); MIC (Proteus vulgaris [31]): 0.5 µg/mL (≈ 1.44 µM)
5 | CN1CCN(c2c(F)cc3c(=O)c(C(=O)O)cn(CCF)c3c2F)CC1 [FLEROXACIN] | 0.125 µg/mL (≈ 0.338 µM) | 0.25 µg/mL (≈ 0.677 µM) | 4 µg/mL (≈ 10.8 µM) | 0.5 µg/mL (≈ 1.35 µM) | 0.125 µg/mL (≈ 0.338 µM) | 0.5 µg/mL (≈ 1.35 µM) | 0.5 µg/mL (≈ 1.35 µM) | 4 µg/mL (≈ 10.8 µM) | 1 µg/mL (≈ 2.71 µM) | 0.25 µg/mL (≈ 0.677 µM) | 0.5 µg/mL (≈ 1.35 µM) | 1 µg/mL (≈ 2.71 µM) | 4 µg/mL (≈ 10.8 µM) | 2 µg/mL (≈ 5.42 µM) |  |  |  |  |  |  | ED50 (Escherichia coli [32]): 0.4 mg/kg; ED50 (Streptococcus pyogenes [33]): 183 mg/kg; MIC (Escherichia coli [34]): 1.19 µM (≈ 0.44 µg/mL); MIC (Micrococcus luteus): 38.2 µM (≈ 14.1 µg/mL); MIC (Streptococcus pneumoniae [35]): 9.53 µM (≈ 3.52 µg/mL)
6 | CN1CCN(c2c(F)cc3c(=O)c(C(=O)OCC4=C(C(=O)O)N5C(=O)[C@@H](NC=O)C5SC4)cn(CCF)c3c2F)CC1 (stereo partly drawn) |  |  |  |  |  |  |  |  |  |  |  |  |  |  | 32 µg/mL (≈ 52.5 µM) | 0.25 µg/mL (≈ 0.41 µM) |  | 0.25 µg/mL (≈ 0.41 µM) | 32 µg/mL (≈ 52.5 µM) | > 128 µg/mL | MIC (Pseudomonas aeruginosa [36]): 64 µg/mL (≈ 105 µM); MIC (Proteus mirabilis [37]): 32 µg/mL (≈ 52.5 µM); MIC (Proteus vulgaris [38]): 0.5 µg/mL (≈ 0.82 µM)
